Screening results as filed in PubChem.
Only a selection was taken, and hits are over-represented in it overall.
INS promoter act – activators of insulin promoter-driven GFP, primary screen, imaging, TRM-6 cells (human fetal islet line), eGFP reporter, cell count. plate-scaled: unstimulated 0, stimulated control 100. activation, % at 2 µM. 130,000 compounds, 0.81% hits;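 active means activation at 2 µM above a set limit, confirmed on inspection of the cell images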;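 further: share of cells whose green reporter signal exceeds an intensity cutoff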
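Assay system: TRM-6 human fetal islet cells, insulin promoter–eGFP reporter; Also added: 0.75 µM tamoxifen as reporter inducer; Schedule: 15 h tamoxifen pre-treatment, 48 h compound treatment at 37 °C; Signal: fixed-cell fluorescence microscopy, eGFP plus Hoechst; Read-out: percent activation from GFP-positive cell fraction; Control set: stimulated and unstimulated wells.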
Starred values were filed as active, the others as inactive.

SMILES	INS promoter act
c1coc(Cn2c(SCc3nc4ccccc4[nH]3)nnc2-c2cccs2)c1	123.1*
O=C1CC(c2cccc(Cl)c2)C(n2cncn2)C(=O)C1C1NCCc2ccccc21 (stereo not drawn)	-7.1
CCC(=O)N(c1ccc(F)cc1)C1C=CS(=O)(=O)C1 (stereo not drawn)	0.0
CCOC(=O)c1cc2sccc2n1CC(=O)C(C)(C)C	213.3*
Cc1ccc(S(=O)(=O)N2CCC[C@H]2C(=O)OC(C)C(=O)Nc2ncc(Cl)cc2Cl)cc1 (stereo partly drawn)	-2.9
CCC(=O)Oc1c(-c2ccccc2)c2nc3ccccc3nc2c2ccccc12	376.2
CCC1CCCCN1CCCNC(=O)C1CCN(S(=O)(=O)N2CCCCC2)CC1 (stereo not drawn)	215.4*
CCOc1ccc(C2CC(=O)n3nc(C45CC6CC(CC(C6)C4)C5)nc3S2)cc1OC (stereo not drawn)	-7.4
N#C/C(=C/c1ccc(-c2ccccc2)o1)c1nc(-c2cccs2)cs1	455.6*
COC(=O)C1=C(C)NC(=S)NC1c1ccc(-c2ccccc2C(=O)OC)o1 (stereo not drawn)	428.6*
C=CCSc1nn2c(=O)c3ccccc3nc2s1	130.0*
CCC(C)(C(=O)NC1CCCC1)N(Cc1cccs1)C(=O)Cc1cccs1 (stereo not drawn)	82.8*
CC(=O)Nc1ccc(/C(C)=N/NC(=O)c2ccccc2Cl)cc1	-5.6
CCN(CC)c1nc(OC)nc(-n2nnc(C(C)=O)c2C)n1	8.1
CCC(=O)N1CCc2cc(S(=O)(=O)NCCCN(CC)Cc3ccccc3)ccc21	0.0
O=C(O)c1cccc(NS(=O)(=O)c2cccc3nsnc23)c1	-7.4
COc1ccccc1/C=N/NC(=O)c1ccc(Br)cc1	7.1
C/C(=N\N1CCN(C)CC1)c1ccc(OC(F)F)cc1	-75.0
COC(=O)c1ccc2c(=O)n(-c3ccccc3F)c(=S)[nH]c2c1	-100.0
Clc1ccc(-c2noc(CCCOc3ccccc3)n2)cc1	8.3
COc1ccc(C2C(C#N)=C(N)Oc3cc(C)[nH]c(=O)c32)c(OC)c1OC (stereo not drawn)	7.1
Cc1ccc2nc(NC(=O)COC(=O)c3ccc(Br)o3)sc2c1	0.0
CCN(CC)S(=O)(=O)c1cccc(-c2nnc(SCC(=O)c3ccc(Cl)s3)n2C)c1	0.0
COc1ccc(NC(=O)C(NC(=O)CC2NC(=O)NC2=O)c2ccccc2)cc1 (stereo not drawn)	0.0
O=C(CCCn1cc([N+](=O)[O-])cn1)NC1CCCCCC1	3.7
SMILES	INS promoter act
CN1CCN(S(=O)(=O)c2ccc(N(C)CC(=O)Nc3ccc(F)cc3)nc2)CC1	-20.0
CSc1ccc(CN(C)CC(=O)NC(C)c2ccccc2)cc1 (stereo not drawn)	6.7
CCc1ccc(NSc2ccccc2[N+](=O)[O-])cc1	0.0
Cc1cc(C)nc(NC(=S)Nc2ccc(Br)cc2Cl)c1	-6.7
CCc1nnc(NC(=O)CSc2nc(-c3ccc(OC)cc3)ns2)s1	-24.6
COc1ccccc1N1CCN(c2cc(N3CCCC3)nc(C)n2)CC1	0.0
O=C(NCCCn1ccnc1)C(=O)Nc1ccccc1	126.7
COc1ccc(-c2cc(C(F)F)n3ncc(C(=O)N4CCc5ccccc5C4)c3n2)cc1	392.9*
COc1ccc2cc(-c3cc(C(=O)OCC(=O)Nc4c(C)n(C)n(-c5ccccc5)c4=O)c4ccccc4n3)ccc2c1	325.0*
CC(C)(C)C(=O)NC(=S)NNC(=O)C(c1ccccc1)c1ccccc1	0.0
COc1ccc(C)cc1NC(=O)C(=O)NNC(=O)COc1ccc(Cl)cc1	0.0
O=[N+]([O-])/C=C1/CCCCCN1	4.8
Cc1nccn1CC(O)Cn1c2ccccc2c2ccccc21 (stereo not drawn)	9.5
Cn1c(Cn2cnc([N+](=O)[O-])n2)nnc1SCC(=O)Nc1ccc(Br)cc1	-6.7
CC(=O)c1ccc(NC(=O)NCc2ccc(F)cc2)cc1	326.3*
CC(=O)Nc1nc(CCN2C(=O)c3ccccc3C2=O)cs1	8.3
COc1cc(CN(C(=S)NCC(=O)NC2CCCC2)C2CCCC2)cc(OC)c1OC	-6.7
O=S(=O)(c1cccc(S(=O)(=O)N2CCC(Cc3ccccc3)CC2)c1)N1CCOCC1	2.6
Cc1[nH]c2ccc(F)cc2c1CCN(Cc1ccco1)C(=S)NC(C)(C)C	347.1*
Cc1noc(C)c1CSc1nnc(C)c(=O)[nH]1	-78.4
O=C(c1c(F)c(F)c(F)c(F)c1F)N1CCN(c2cccc(C(F)(F)F)c2)CC1	0.0
COc1ccc(NC(=O)CSc2nnc(-c3ccoc3C)n2CC2CCCO2)cc1 (stereo not drawn)	506.3*
CCCC(=O)C1=C(O)C(C(=O)OC)C(C)(C)CC1=Nc1cccc2ccccc12 (stereo not drawn)	105.6
N=c1ccn(Cc2ccc(Cl)cc2Cl)cc1	8.1
CCCCNC(=O)C1CCCN1C(=O)NC1CCCCC1 (stereo not drawn)	179.3
SMILES	INS promoter act
CCOC(=O)N1CCN(S(=O)(=O)c2ccc(OCC(=O)OC)c(Cl)c2)CC1	-2.9
C=CCN1C(=O)/C(=C\c2ccc(OC(=O)c3ccco3)c(OC)c2)SC1=S	111.1
CCOC(=O)c1c(NC(=S)Nc2ccccc2)sc2c1CCN(CCc1ccccc1)C2	233.3*
Cc1cc2ccccc2c(=O)n1CC(=O)N(C)c1ccc(F)cc1	109.0
CCOC(=O)COn1c(SCC(=O)OCC)nc2ccccc2c1=O	3.6
Cc1ccc(CSCC(=O)Nc2ccc3c(c2)OCO3)cc1	-5.6
COc1ccc(OC)c(/C=N/NC(=O)CCCC(=O)Nc2cccc(Br)c2)c1	6.7
Cc1ccc(C2C(C#N)=C(N)SC(N)=C2C#N)cc1	121.4*
O=C(Nc1ccccc1C(=O)NCC1CCCO1)c1ccc(Cl)cc1Cl (stereo not drawn)	-5.7
Cc1noc(C)c1CSc1nc2ccccc2s1	3.1
N/C(COc1ccccc1)=N\NC(=O)c1cccnc1Oc1ccccc1	-8.3
Cc1cccc(C)c1N1CC(=O)N(c2c(C)cccc2C)CC1=O	7.9
CCOC(=O)c1sc2nc(N3CCOCC3)c3c(c2c1N)CCN(C)C3	500.0*
O=C(c1ccc(COc2ccccc2Br)o1)N1CCN(c2ccccn2)CC1	2.9
Cc1ccc2cc(CN(Cc3ccco3)C(=S)NCC3CCCO3)c(=O)[nH]c2c1C (stereo not drawn)	-8.3
O=C(COC(=O)c1cccnc1Cl)c1ccccc1	8.3
COc1ccc(Cl)cc1NC(=O)c1ccccc1C	-2.9
CCc1ccc(S(=O)(=O)/N=C2\C=CC(=O)c3ccccc32)cc1	326.7*
CC(=O)Oc1cc2c(cc1Cl)C1(CC(c3ccccc3Cl)O2)CC(C)(C)NC(=S)N1 (stereo not drawn)	-3.3
FC(F)(F)c1cnc(Sc2nnc(-c3cccs3)n2CC2CCCO2)c(Cl)c1 (stereo not drawn)	-8.1
CCN(Cc1ccccc1)C(=O)C1CCN(CC2CC=CCC2)CC1 (stereo not drawn)	8.3
CCN(CC)S(=O)(=O)c1ccc(F)cc1	190.5
O=C(Nc1ncc2c(n1)CC(c1ccco1)CC2=O)c1ccccc1 (stereo not drawn)	6.7
Cc1sccc1C1C(C#N)=C(N)SC(N)=C1C#N	276.2
CC(=O)c1c(C(C)=O)c(C)n(-c2ccc(O)cc2)c1C	-8.1
O=C(Nc1ccccc1C(=O)NCc1cccnc1)c1ccc(Cl)cc1Cl	0.0
CN1C(=O)/C(=C/C=C2\SCCN2C)N(C)C1=S	-88.9
CC(=NCCCn1ccnc1)c1c(O)n(Cc2ccccc2)c(=O)[nH]c1=O	-8.3
